The source made the active and inactive calls. No cut-off for these calls is given here. Where a SMILES comes first, the peptide text is derived from it. Bridges are numbered along the chain shown (N, C = ends).
Columns and labels:
[1] = Chemical stability 0.2M NH4OAc at pH 5.0 at 1 mg/ml at room temperature assessed as ratio of Asn-containing cyclic peptides after 24 hrs by HPLC method; assay type: physicochemical; conditions: 0.2 M NH4OAc buffer, read-out: Stability
In short: (§1)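 Peptide at 1.0 mg/mL (~2 mM). Buffer runs at room temperature: 0.2 M NH4OAc pH 5.0, PBS pH 7.4 or 0.1 M Tris pH 8.1. Medium runs at 37 °C in DMEM GlutaMAX-I with 10% FCS and gentamicin 160 μg/mL. Sampled at 24 and 48 h by analytical RP-HPLC. Asn/isoAsp/Asp ratio taken from peak AUC, species identified by MS and Asp reference peptides.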

[2] = Chemical stability 0.1M Tris buffer at pH 8.1 at 1 mg/ml at room temperature assessed as ratio of Asn-containing cyclic peptides after 24 hrs by HPLC method; assay type: physicochemical; conditions: read-out: Stability; in short: as §1
[3] = Chemical stability DMEM cell culture medium at pH 7.3 at 1 mg/ml at 37 degC assessed as ratio of Asn-containing cyclic peptides after 24 hrs by HPLC method; assay type: physicochemical; conditions: read-out: Stability; in short: as §1
[4] = Chemical stability 0.1M Tris buffer at pH 8.1 at 1 mg/ml at room temperature assessed as ratio of Asn-containing cyclic peptides after 48 hrs by HPLC method; assay type: physicochemical; conditions: read-out: Stability; in short: as §1
[5] = Chemical stability PBS buffer at pH 7.4 at 1 mg/ml at room temperature assessed as ratio of Asn-containing cyclic peptides after 24 hrs by HPLC method; assay type: physicochemical; conditions: read-out: Stability; in short: as §1
[6] = biological target: T1, Integrin alpha-V/beta-3 (Homo sapiens) (UniProt P05106+P06756); test: Binding affinity to integrin alphav beta3 receptor assessed as receptor-mediated cell adhesion in human A2058 cells at 10 nM to 1 uM and measured every 20 seconds for 25 hrs at 10 kHz by xCELLigence SP system based method
In short: (§2)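 A2058 human melanoma cells grown in RPMI 1640 with 10% FCS, 2 mM L-glutamine and penicillin/streptomycin at 37 °C, 5% CO2. Electrodes coated 20 min at 4 °C with peptide (10-fold dilutions in 0.1% gelatin/PBS), dried 5 min. Background read 30 min, then 10^4 cells/well added. Impedance recorded every 20 s for 25 h at 10 kHz, in triplicate. ΔCI at 5, 10 and 25 h, normalized to gelatin-only control (100%).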

[7] = Chemical stability PBS buffer at pH 7.4 at 1 mg/ml at room temperature assessed as ratio of Asn-containing cyclic peptides after 48 hrs by HPLC method; assay type: physicochemical; conditions: read-out: Stability; in short: as §1
[8] = Chemical stability 0.2M NH4OAc at pH 5.0 at 1 mg/ml at room temperature assessed as ratio of Asn-containing cyclic peptides after 48 hrs by HPLC method; assay type: physicochemical; conditions: 0.2 M NH4OAc buffer, read-out: Stability; in short: as §1
[9] = biological target: T1, Integrin alpha-V/beta-3 (Homo sapiens); test: Binding affinity to integrin alphav beta3 receptor assessed as receptor-mediated cell adhesion in human A2058 cells at 10 nM to 100 nM and measured every 20 seconds for 5 to 25 hrs at 10 kHz by xCELLigence SP system based method; in short: as §2
[10] = Chemical stability DMEM cell culture medium at pH 7.3 at 1 mg/ml at 37 degC assessed as ratio of Asn-containing cyclic peptides after 48 hrs by HPLC method; assay type: physicochemical; conditions: read-out: Stability; in short: as §1
[11] = biological target: T1, Integrin alpha-V/beta-3 (Homo sapiens); test: Binding affinity to integrin alphav beta3 receptor assessed as receptor-mediated cell adhesion in human A2058 cells at 1 uM and measured every 20 seconds for 5 to 25 hrs at 10 kHz by xCELLigence SP system based method; in short: as §2
[12] = biological target: T1, Integrin alpha-V/beta-3 (Homo sapiens); test: Binding affinity to integrin alphav beta3 receptor assessed as receptor-mediated cell adhesion in human A2058 cells at 10 nM to 1 uM and measured every 20 seconds for >5 hrs at 10 kHz by xCELLigence SP system based method; in short: as §2
[13] = biological target: T1, Integrin alpha-V/beta-3 (Homo sapiens); test: Binding affinity to integrin alphav beta3 receptor assessed as receptor-mediated cell adhesion in human A2058 cells at 100 nM and measured every 20 seconds for 25 hrs at 10 kHz by xCELLigence SP system based method; in short: as §2

Row | remaining at 24 h, 1 mg/ml [1] [%] | remaining at 24 h, 1 mg/ml [2] [%] | remaining at 24 h, 1 mg/ml [3] [%] | remaining at 48 h, 1 mg/ml [4] [%] | remaining at 24 h, 1 mg/ml [5] [%] | Activity [6] | remaining at 48 h, 1 mg/ml [7] [%] | remaining at 48 h, 1 mg/ml [8] [%] | Activity [9] | remaining at 48 h, 1 mg/ml [10] [%] | Activity [11] | Activity [12] | Activity [13] | SMILES
1 | 100 | 86 | 0 | 73 | 94 | Active | 89 | 99 |  |  |  |  |  | N=C(N)NCCC[C@@H]1NC(=O)CNC(=O)[C@H](CC(N)=O)NC(=O)CCSC[C@@H](C(N)=O)NC1=O
2 |  | 85 | 46 | 71 | 96 |  | 93 | 100 | Active | 0 |  |  |  | CC(=O)N[C@H]1CSSC[C@@H](C(N)=O)NC(=O)[C@H](CCCNC(=N)N)NC(=O)CNC(=O)[C@H](CC(N)=O)NC1=O (Ac-CNGRC-NH2; disulfide 1-5)
3 |  |  | 92 | 100 |  |  | 100 | 100 | Active | 54 | inactive |  |  | N=C(N)NCCC[C@@H]1NC(=O)CNC(=O)[C@H](CC(N)=O)NC(=O)[C@H](CCCCN)NC(=O)CC[C@@H](C(N)=O)NC1=O (KNGRE-NH2; lactam N-5)
4 | 100 | 66 | 0 | 43 | 64 | inactive | 44 | 96 |  |  |  |  |  | N=C(N)NCCC[C@@H]1NC(=O)CNC(=O)[C@H](CC(N)=O)NC(=O)CSCCC(C(N)=O)NC1=O (single isomer, unassigned)
5 | 100 | 36 | 0 | 15 | 58 | inactive | 43 | 90 |  |  |  |  |  | N=C(N)NCCC[C@@H]1NC(=O)CNC(=O)[C@H](CC(N)=O)NC(=O)[C@H](CCCCN)NC(=O)CSC[C@@H](C(N)=O)NC1=O ({CH2CO}-KNGRC-NH2; thioether N-5)
6 | 85 | 19 | 0 | 13 | 36 |  | 15 | 67 |  |  |  | Active | Active | N=C(N)NCCC[C@@H]1NC(=O)CNC(=O)[C@H](CC(N)=O)NC(=O)CSC[C@@H](C(N)=O)NC1=O ({CH2CO}-NGRC-NH2; thioether N-4)
7 | 100 | 67 |  | 47 | 86 | inactive | 75 | 98 |  |  |  |  |  | N=C(N)NCCC[C@@H]1NC(=O)CNC(=O)[C@H](CC(N)=O)NC(=O)[C@@H]2CCCN2C(=O)CSC[C@@H](C(N)=O)NC1=O ({CH2CO}-PNGRC-NH2; thioether N-5)
